Series [1] concerns Pneumocystis carinii. Briefly: Antimicrobial activity against Pneumocystis carinii infected BALB/c mouse at 2 mg/kg/day, po after 21 days administered 4 weeks postinfection by Giemsa staining method. It counts as functional, organism-based.
The subject of series [2] is Pneumocystis carinii. Briefly: Antimicrobial activity against Pneumocystis carinii infected BALB/c mouse at 2 mg/kg/day, po after 21 days administered 4 weeks postinfection by methenamine silver nitrate staining method. It counts as functional, organism-based.
Series [3] has as its system Canis familiaris. The series can be described thus: Toxicity in Beagle dog assessed as increase in methemoglobin level at 5.3 mg/kg/day, po measured on day 5. It counts as organism-based, Canis lupus familiaris. The arrangement: route oral. As to conditions: in vivo. The procedure, abridged:
(§1)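 Male beagles aged 8–9 months (n = 2) received oral primaquine diphosphate as bulk drug in gelatin capsules on days 1–4 (0.0116 mmol/kg/day as base), dosed by day-1 body weight. Jugular or cephalic blood was drawn before dosing on days 1, 2 and 4, then on days 5, 7, 9, 11, 15, 18, 21, 25 and 29. Methemoglobin was measured by co-oximeter absorbance at four wavelengths.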

For series [4], the system named is Canis familiaris. The series can be described thus: Toxicity in Beagle dog assessed as methemoglobin level at 5.3 mg/kg/day, po after 2 weeks. It counts as organism-based, Canis lupus familiaris. Further details: route oral. As to conditions: in vivo, 336 h. The method in brief: as §1

The values that follow come from ChEMBL document CHEMBL1649109, “Antiparasitic activities and toxicities of individual enantiomers of the 8-aminoquinoline 8-[(4-amino-1-methylbutyl)amino]-6-methoxy-4-methyl-5-[3,4-dichlorophenoxy]quinoline succinate” (Antimicrob Agents Chemother, 2008).

Structures are written as SMILES. Active and inactive are the calls of the source. The rule behind the calls is not given here.

With `COc1cc(NC(C)CCCN)c2ncccc2c1` (centres undefined) [PRIMAQUINE], the result in series [1] and in series [2] was inactive. Further, the results for the Activity result in series [3] and in series [4] were “Toxic” and “Non-toxic”, respectively.
